# Source: ChEMBL document CHEMBL1133719, “Synthesis and preliminary biological evaluations of CC-1065 analogues: effects of different linkers and terminal amides on biological activity” (J Med Chem, 2000)
# Columns and labels:
# [1] = Minimal drug concentration necessary to inhibit incorporation of [3H]thymidine in U937 Leukemia cells; assay type: functional, cell-based, Homo sapiens
# [2] = system: L1210; assay: Antitumor activity was tested in mice (bearing L1210 leukemia) and body weight change between days 0 and days 12 (when the animal weight was the lowest) was estimated at a dose of 25 ug/kg; assay type: functional, Mus musculus
# Outline: (§1)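 Male BDF1 mice, 4-6 weeks old, 6 per group, were given 10⁵ L1210 cells ip on day 0. Drug in DMF was diluted in 30% DMSO/0.5% glucose and given ip on days 1, 5 and 9. %ILS = (T/C − 1) × 100 on median survival of dying animals only; 30-day survivors noted separately. Group weight change was taken from day 0 to the lowest-weight day.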
# [3] = Hematological effects in female CDF1 mice platelet cells at the dose of 50ug/Kg, in platelets; assay type: functional, Mus musculus
# Outline: (§2)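 Non-tumour-bearing female CDF1 mice, 10 per group. Drug was dissolved in DMSO, diluted in 30% DMSO/0.5% glucose, and given as a single ip dose on day 1. Blood was sampled on day 27 for WBC, platelet, RBC and MCHC measurements. Values are medians of 10 mice, with saline or vehicle controls.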
# [4] = system: Mus musculus; assay: Anti tumor activity was tested in mice and percent increase of life span at a dose of 42 ug/kg; assay type: functional; outline: as §1
# [5] = system: Mus musculus; assay: Hematological effects in female CDF1 mice at the dose of 50ug/Kg, in white blood cells; assay type: functional; outline: as §2
# [6] = system: L1210; assay: Antitumor activity was tested in BDF1 male mice bearing L1210 Leukemia, at the dose of 25 ug/kg; survivors for 30 days was reported; assay type: functional, Mus musculus; outline: as §1
# [7] = system: Mus musculus; assay: Antitumor activity was tested in mice and percent increase of life span at a dose of 25 ug/kg was reported; assay type: functional
# [8] = system: L1210; assay: Antitumor activity was tested in Mice (bearing L1210 leukemia) and body weight change between days 0 and days 12 (when the animal weight was the lowest) was estimated at a dose of 70 ug/kg; assay type: functional, Mus musculus; outline: as §1
# [9] = system: L1210; assay: Antitumor activity was tested in BDF1 male mice bearing L1210 Leukemia, at the dose of 42 ug/kg; survivors for 30 days was reported; assay type: functional, Mus musculus; outline: as §1
# [10] = Hematological effects in female CDF1 mice RBCs at the dose of 50ug/Kg, in red blood cells; assay type: functional, Mus musculus, Erythrocyte; outline: as §2
# [11] = system: L1210; assay: Antitumor activity was tested in BDF1 male mice bearing L1210 Leukemia, at the dose of 70 ug/kg; activity expressed as 30-day survivors; assay type: functional, Mus musculus; outline: as §1
# [12] = system: Mus musculus; assay: Anti tumor activity was tested in mice and percent increase of life span at a dose of 70 ug/kg; assay type: functional; outline: as §1
# [13] = system: L1210; assay: Antitumor activity was tested in Mice (bearing L1210 leukemia) and body weight change between days 0 and days 12 (when the animal weight was the lowest) was estimated at a dose of 42 ug/kg; assay type: functional, Mus musculus; outline: as §1
# [14] = system: L1210; assay: Antitumor activity in mice bearing L1210 Leukemia at the dose of 30 ug/kg; survivors for 30 days was reported; assay type: functional, Mus musculus
# [15] = Compound was administered to non-tumor bearing female CDF1 mice to estimate Mean corpuscular hemoglobin concentration (MCHC); assay type: functional, Mus musculus
# Outline: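 Non-tumor-bearing female CDF1 mice, 10 per group, received one ip dose on day 1 (DMSO stock diluted in 30% DMSO/0.5% glucose). Blood was sampled on day 27 for hematology, including MCHC; values are medians of 10 mice.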
# [16] = species: Mus musculus; assay: Antitumor activity in mice bearing L1210 leukemia at a dose of 30 ug / kg; assay type: functional
# Outline: (§3)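 Female CDF1 mice, 10 per group, got 100 L1210 cells ip on day 0. Drug in DMSO was diluted with 30% DMSO in 0.5% glucose and dosed ip on days 1, 5 and 9. Long-term (60-day) survivors are given as percent of the group.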
# [17] = species: Mus musculus; assay: Mean corpuscular hemoglobin concentration (MCHC); assay type: functional; outline: as §2
# [18] = species: Mus musculus; assay: (§4) Hematological effects in female CDF1 mice at the dose of 30 mg, in white blood cells; assay type: functional
# Outline: (§5)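 Non-tumor-bearing female CDF1 mice, 10 per group. Drugs were dissolved in DMSO, diluted in 30% DMSO/0.5% glucose, and given as a single ip dose on day 1 (doses per kg). Blood was sampled on day 27 for WBC, platelet, RBC and MCHC counts. Values are medians of 10 mice.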
# [19] = species: Mus musculus; assay: Hematological effects in female CDF1 mice, in platelets; assay type: functional; outline: as §5
# [20] = species: Mus musculus; assay: Hematological effects in female CDF1 mice, in red blood cells; assay type: functional; outline: as §5
# [21] = species: Mus musculus; assay: Hematological effects in female CDF1 mice at the dose of 30mg, in red blood cells; assay type: functional; outline: as §2
# [22] = species: Mus musculus; assay: Hematological effects in female CDF1 mice at the dose of 30 mg, in platelet cells; assay type: functional; outline: as §2
# [23] = species: Mus musculus; assay: as §4; assay type: functional; outline: as §2; remark: listed apart in the source
# [24] = species: Mus musculus; assay: (§6) Hematological effects in female CDF1 mice at the dose of […], in red blood cells
# [25] = species: Mus musculus; assay: animal or person
# [26] = species: Mus musculus; assay: Antitumor activity in mice bearing B16BL6 melanoma at a dose of 10(ug/mL); survivors for 90 days was reported; assay type: functional
# Outline: (§7)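 B16BL6 cells were cultured as monolayers, and 10⁶ cells were injected ip on day 0 into female BDF1 mice (4-6 weeks, 8 per group). Drug in dimethylacetamide was diluted in DMA/Cremophor/water (1:5:44) and 0.1 mL given ip on days 1, 5 and 9. %ILS came from median survival of dying animals; 90-day survivors were counted; mean weight change covered days 1-10.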
# [27] = species: Mus musculus; assay: Antitumor activity in mice bearing B16BL6 melanoma at a dose of 5(ug/mL); survivors for 90 days was reported; assay type: functional; outline: as §7
# [28] = species: Mus musculus; assay: Mean body weight change between days 1 and 10; assay type: functional
# Outline: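 Female BDF1 mice (4-6 weeks old, 8 per group) were inoculated ip with 10⁶ B16BL6 melanoma cells on day 0. Drugs in dimethylacetamide were diluted in DMA:Cremophor:water (1:5:44) and given ip at 0.1 mL on days 1, 5 and 9 (doses per kg). Read-outs were %ILS = (T/C − 1) × 100 on median survival of dying animals only, mean body weight change from day 1 to day 10 (g/mouse), and 90-day survivors.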
# [29] = species: Mus musculus; assay: Hematological effects in female CDF1 mice at the dose of […], in platelets; assay type: functional; outline: as §5
# [30] = species: Mus musculus; assay: as §6; assay type: functional; outline: as §5
# [31] = system: Mus musculus; assay: Antitumor activity in female CDF1 mice bearing L1210 Leukemia at the dose of 30 ug/kg and survivors (60-day) was expressed; assay type: functional; outline: as §3
structure (smiles),measurement,setting,value
CC(=O)Nc1ccc2oc(C(=O)Nc3ccc4[nH]c(C(=O)N5CC(CCl)c6c5cc(O)c5ccccc65)cc4c3)cc2c1 (configuration not stated),IC50,[1],400 pM
CC(=O)Nc1ccc2oc(C(=O)Nc3ccc4[nH]c(C(=O)N5CC6CC67C5=CC(=O)c5ccccc57)cc4c3)cc2c1 (configuration not stated),Weight change,[2],23%
same,Platelet,[3],1.01 10e6 ul-1
same,ILS at 0.042 mg/kg,[4],80%
same,WBC,[5],13.95 10e3 ul-1
same,No. of survivors,[6],0
same,ILS at 0.025 mg/kg,[7],53%
same,Weight change,[8],-15%
same,No. of survivors,[9],1
same,RBC,[10],7.81 10e6 ul-1
same,IC50,[1],200 pM
same,No. of survivors,[11],0
same,ILS at 0.07 mg/kg,[12],93%
same,Weight change,[13],18%
same,No. of survivors,[14],60
same,MCHC,[15],35.5 g/dL
CC(=O)Nc1ccc2[nH]c(C(=O)N3CC(CCl)c4c3cc(O)c3ccccc43)cc2c1 (configuration not stated),IC50,[1],3000 pM
CCCC(=O)Nc1ccc2oc(C(=O)Nc3ccc4[nH]c(C(=O)N5CC(CCl)c6c5cc(O)c5ccccc65)cc4c3)cc2c1 (configuration not stated),Survivors,[16],20%
same,IC50,[1],8 pM
CC(=O)Nc1ccc2[nH]c(/C=C/C(=O)N3CC(CCl)c4c3cc(O)c3ccccc43)cc2c1 (configuration not stated),IC50,[1],900 pM
C[S+](C)[O-].OC[C@H]1O[C@H](O)[C@H](O)[C@@H](O)[C@@H]1O,MCHC,[17],34.45 g/dL
same,WBC,[18],12.85 10e3 ul-1
same,Platelet,[19],1.16 10e6 ul-1
same,RBC,[20],8.5 10e6 ul-1
CS(=O)(=O)OCCCCOS(C)(=O)=O [BUSULFAN],WBC,[18],7 10e3 ul-1
same,RBC,[21],8.45 10e6 ul-1
same,Platelet,[22],0.71 10e6 ul-1
O=P1(N(CCCl)CCCl)NCCCO1 (configuration not stated) [CYCLOPHOSPHAMIDE ANHYDROUS],WBC,[23],11.22 10e3 ul-1
same,RBC,[24],7.67 10e6 ul-1
same,ILS at 0.125 mg/kg,[25],173%
COc1cccc2c1C(=O)c1c(O)c3c(c(O)c1C2=O)C[C@@](O)(C(=O)CO)C[C@@H]3O[C@H]1C[C@H](N)[C@H](O)[C@H](C)O1 [DOXORUBICIN],No. of survivors,[26],2
same,No. of survivors,[27],0
same,Weight,[28],0.5 g
O=c1[nH]cc(F)c(=O)[nH]1 [FLUOROURACIL],MCHC,[17],35.4 g/dL
same,WBC,[18],12.4 10e3 ul-1
same,RBC,[21],8.82 10e6 ul-1
same,Platelet,[22],1.24 10e6 ul-1
CC(=O)O[C@H]1C(=O)[C@@]2(C)[C@H]([C@H](OC(=O)c3ccccc3)[C@]3(O)C[C@H](OC(=O)[C@H](O)[C@@H](NC(=O)c4ccccc4)c4ccccc4)C(C)=C1C3(C)C)[C@]1(OC(C)=O)CO[C@@H]1C[C@@H]2O [PACLITAXEL],MCHC,[17],36.5 g/dL
same,WBC,[23],13.4 10e3 ul-1
same,Platelet,[29],1.04 10e6 ul-1
same,RBC,[30],8.33 10e6 ul-1
same,Survivors,[31],0%
